Compound activity from PubChem.
DENV2 CPE – inhibitors of DENV2 cytopathic effect, primary screen, cell-based, plate reader, single concentration. DENV2-infected cells, cytopathic effect rescue. CPE inhibition, % at 9.99 µM. 1.7% of 350,000 active; in the data active = CPE inhibition above about 20%, passing the limit was not always enough; inconclusive = no clear call, values can overlap the other calls; tested in BHK-21 cells
XiGFP reactiv – activators of inactive X chromosome reactivation, primary screen, imaging, XiGFP fibroblasts, GFP high-content imaging, set 2 | XiGFP mouse fibroblasts, % GFP-positive cells imaging, 3 d; cells co-treated with 5-aza-dC sensitizer; scaled so ellipticine positive control = 100% | activation, % at 7.58 µM | 0.055% of 360,000 active | AID 743238, 2013;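 active = mean normalized replicate activation at least 10% and every replicate at or above 10%; inconclusive = only one of the two criteria met; inactive = mean below 10% and not all replicates reach 10%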
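System: XiGFP fibroblasts, SV40-immortalized. Medium: DMEM plus 5-aza-dC sensitizer. Doses: single point. Timing: 3 d treatment, 15 min room-temperature fixation. Control set: ellipticine 6 µM.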
FN deposition inh – inhibitors of fibronectin matrix deposition, primary screen, AH1F cells, Alexa488-fibronectin fluorescence, plate reader | AH1F fibroblasts, overnight | inhibition, % at 12.6 µM | 0.086% of 350,000 active;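 active = mean inhibition across replicates of 30% or more, regardless of how many single replicates reach that level; inconclusive = mean under 30% yet at least half of replicates reach 30%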
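Assay system: AH1F fibroblast monolayer, labelled fibronectin deposition. Amount: 10000 cells per well. Also added: labelled fibronectin 24 nM. Compound: single-point pinned compound. Incubation: cell attachment 1 h, compound and FN exposure overnight. Detection: fluorescence after three HBSS washes, excitation 485 nm, emission 525 nm. Read-out: inhibition of fibronectin deposition signal.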
Casp6 inh – human caspase-6 inhibitors, primary screen, biochemical, VEID-R110 fluorescence, single point, set 2; P55212; purified caspase-6, Z-VEID-R110 cleavage fluorescence; inhibition, % at 12.5 µM; 0.53% of 350,000 active;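 active = mean inhibition across replicates at least about 35%, with every replicate also reaching that limit, limit read from the data; inconclusive = only one of the two criteria met; inactive = neither criterion met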
Target sequence (P55212 24-179 limits assumed): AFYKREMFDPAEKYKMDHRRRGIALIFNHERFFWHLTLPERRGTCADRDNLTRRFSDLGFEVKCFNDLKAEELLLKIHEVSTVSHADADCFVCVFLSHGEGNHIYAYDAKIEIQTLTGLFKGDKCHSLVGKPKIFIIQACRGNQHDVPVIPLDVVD
Target sequence (P55212 194-293 limits assumed): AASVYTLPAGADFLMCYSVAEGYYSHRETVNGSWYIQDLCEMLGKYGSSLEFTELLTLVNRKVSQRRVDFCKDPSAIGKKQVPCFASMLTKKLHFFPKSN
CaV13 FRET inh – Primary screen for inhibitors of IQ motif and Ca2+-dependent inactivation inhibitor domain binding in CACNA1D, Förster resonance energy transfer in living cells, …; inhibition, % at 12.3 µM; HEK cells, CFP/YFP FRET ICDI-IQ, plate reader, 10 min; percent FRET-ratio fall versus neutral wells; 0.098% of 340,000 active;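 active = mean replicate inhibition of at least 30% and at least 1% of replicates passing that level; inconclusive = only one of the two criteria is met; inactive = neither criterion is met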
A number is an active result; - = inactive; ? = inconclusive; . = not tested or not shown. In the library only some 2% were active in any assay of this set; here they are far more common.

SMILES	DENV2 CPE	XiGFP reactiv	FN deposition inh	Casp6 inh	CaV13 FRET inh
S=C(Nc1cccnc1)Nc1cccc2cnccc12	-	-	-	44	-
CN(C)C(=O)C[C@@H]1C=C[C@@H](NC(=O)C2CCOCC2)[C@@H](CO)O1	-	-	-	-	.
C[C@@H]1CN([C@H](C)CO)C(=O)Cc2cc(NC(=O)Nc3ccccc3)ccc2O[C@@H]1CN(C)S(=O)(=O)c1cccs1	-	-	.	-	.
CN(CC(=O)Nc1ccc(Cl)c(C(F)(F)F)c1)C(=O)COc1cccc2cccnc12	-	-	-	-	-
C[C@H]1CCCCO[C@@H](CN(C)C(=O)NC2CCCCC2)[C@@H](C)CN([C@@H](C)CO)C(=O)c2cc(NS(=O)(=O)c3ccccc3)ccc2O1	30	-	-	-	.
FC(F)(F)c1cc(-c2ccco2)nc(NCc2cccnc2)n1	.	.	-	.	-
C[C@@H]1CCCCO[C@H](CN(C)C(=O)Nc2ccc(C(F)(F)F)cc2)[C@@H](C)CN([C@@H](C)CO)C(=O)c2cc(NS(=O)(=O)c3ccccc3)ccc2O1	-	-	-	-	.
O=C(Nc1ccccc1)N[C@H](Cc1ccccc1)Cn1cc(CN2C(=O)COC[C@H]2c2ccccc2)nn1	21	.	.	-	.
CN1CCN(C(=O)C[C@H]2CC[C@@H]3[C@H](COc4ccc(NC(=O)C5CCC5)cc4C(=O)N3C)O2)CC1	-	-	-	-	.
COc1ccc(C(=O)COC(=O)CCN=C2NS(=O)(=O)c3ccccc32)c(OC)c1	82	-	-	-	-
Cc1cc(C(=O)N/N=C/c2cc(Br)c(Br)o2)n[nH]1	-	-	-	54	-
COc1ccc2c3c([nH]c2c1)[C@@H](CO)N(Cc1ccccc1F)CC31CCN(C(=O)C2CCCC2)CC1	-	-	.	.	.
COc1ccc(S(=O)(=O)N(C)C[C@H]2OCCCC[C@H](C)Oc3ccc(NS(C)(=O)=O)cc3C(=O)N([C@H](C)CO)C[C@@H]2C)cc1	20.2	-	.	-	.
O=S(=O)(c1cccs1)N1CCCCN2[C@@H](CO)[C@H](c3ccc(Br)cc3)[C@@H]2C1	33.1	-	.	-	.
O=C(N/N=C/c1oc(O)c2ccccc12)c1ccccc1O	-	-	-	37	-
C[C@H](CO)N1C[C@H](C)[C@H](CN(C)CC2CC2)Oc2ccc(NC(=O)CCC(F)(F)F)cc2CC1=O	21	-	-	-	.
Cc1cccn2c(=O)c3cc(C#N)c(=O)n(-c4c(C)n(C)n(-c5ccccc5)c4=O)c3nc12	.	.	-	.	-
OCc1ccccc1-c1nc(NCc2ccccc2)nc2ccsc12	-	-	-	42	-
Cc1c(Nc2nc3ccccc3nc2N2CCN(c3ccccc3)CC2)c(=O)n(-c2ccccc2)n1C	.	.	-	.	-
COc1ccc(C(=O)N2CCN(C3CCCCC3)CC2)cc1OC	31.2	-	-	-	-
Cc1cc(OCc2cc(C(=O)N(C)C(C)c3ccccn3)no2)cc(C)c1Cl (stereo not drawn)	31	-	-	-	-
Cc1cc(C)nc(SCC(=O)Nc2ccc(S(=O)(=O)Nc3onc(C)c3C)cc2)n1	-	-	-	-	80.0
O=C(NCC[C@H]1CC[C@@H](NC(=O)c2cnccn2)[C@@H](CO)O1)Nc1ccc(F)cc1	-	-	-	-	.
CCS(=O)(=O)NCC[C@@H]1CC[C@@H](NC(=O)C2CC2)[C@@H](CO)O1	46	-	.	-	.
O=C(c1ccccn1)N1CC[C@H]2[C@H](CO)Nc3ccc(C#Cc4ccccc4)cc3[C@H]21	-	-	-	-	.
O=C(CSc1nc2ccccc2c(=O)[nH]1)Nc1ccc(N2CCOCC2)cc1	?	-	.	58	.
CCC(=O)Nc1ccc2c(c1)C(=O)N(C)C[C@H](OC)[C@@H](C)CN(C(=O)Cc1ccccn1)[C@@H](C)CO2	-	-	-	-	.
Oc1ccc(Br)cc1C=Nc1ccc2c3c(cccc13)CC2	-	105	-	-	-
Cc1cccc(C)c1OCC(=O)OC/C(O)=C(\C#N)c1nc2ccccc2[nH]1	32.7	-	-	-	-
